The target in test [1] is T1, Tyrosine-protein phosphatase non-receptor type 1 (Homo sapiens, UniProt P18031).
T1 sequence (P18031 whole entry): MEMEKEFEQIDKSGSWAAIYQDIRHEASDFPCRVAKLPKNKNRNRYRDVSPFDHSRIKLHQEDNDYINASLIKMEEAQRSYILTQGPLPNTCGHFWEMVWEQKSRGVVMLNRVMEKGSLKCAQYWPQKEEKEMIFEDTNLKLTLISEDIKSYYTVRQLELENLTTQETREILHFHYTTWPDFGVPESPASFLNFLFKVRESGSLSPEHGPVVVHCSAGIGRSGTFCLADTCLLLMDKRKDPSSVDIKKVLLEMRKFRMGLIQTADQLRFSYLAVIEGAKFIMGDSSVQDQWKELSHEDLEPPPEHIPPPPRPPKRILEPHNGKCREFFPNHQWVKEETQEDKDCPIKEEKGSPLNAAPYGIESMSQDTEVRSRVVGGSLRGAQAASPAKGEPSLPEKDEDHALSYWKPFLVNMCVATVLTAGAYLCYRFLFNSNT
The test is described as follows: Inhibition of human PTP1B using p-nitrophenol phosphate as substrate incubated for 35 mins prior to substrate addition measured after 30 mins by spectrophotometry. The method, boiled down: (§1)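 Recombinant human phosphatase, expressed and purified, in 20 mM MOPS pH 7.2 with 50 mM NaCl. Preincubated with inhibitor at various concentrations for 35 min at 37 °C. p-NPP (0.1 M stock) added and reaction run about 30 min, then stopped with 2 M NaOH.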

Test [2] deals with T2, Tyrosine-protein phosphatase non-receptor type 2 (Homo sapiens, UniProt P17706).
T2 sequence (P17706 whole entry): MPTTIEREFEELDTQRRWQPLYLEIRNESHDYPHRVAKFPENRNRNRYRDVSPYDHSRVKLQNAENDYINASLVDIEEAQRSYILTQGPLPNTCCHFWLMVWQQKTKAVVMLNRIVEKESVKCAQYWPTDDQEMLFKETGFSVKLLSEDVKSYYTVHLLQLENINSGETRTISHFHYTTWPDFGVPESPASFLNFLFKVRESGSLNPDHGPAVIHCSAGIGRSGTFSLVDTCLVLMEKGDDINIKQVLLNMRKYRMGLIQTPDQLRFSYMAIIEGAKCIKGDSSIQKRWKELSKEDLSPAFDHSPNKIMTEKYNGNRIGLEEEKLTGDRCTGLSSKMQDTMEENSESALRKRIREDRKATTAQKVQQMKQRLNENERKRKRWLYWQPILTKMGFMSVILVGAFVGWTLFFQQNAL
The test is described as follows: Inhibition of human TCPTP using p-nitrophenol phosphate as substrate incubated for 35 mins prior to substrate addition measured after 30 mins by spectrophotometry. The method, boiled down: as §1

The target of test [3] is T3, Tyrosine-protein phosphatase non-receptor type 9 (Homo sapiens, UniProt P43378).
T3 sequence (P43378 whole entry): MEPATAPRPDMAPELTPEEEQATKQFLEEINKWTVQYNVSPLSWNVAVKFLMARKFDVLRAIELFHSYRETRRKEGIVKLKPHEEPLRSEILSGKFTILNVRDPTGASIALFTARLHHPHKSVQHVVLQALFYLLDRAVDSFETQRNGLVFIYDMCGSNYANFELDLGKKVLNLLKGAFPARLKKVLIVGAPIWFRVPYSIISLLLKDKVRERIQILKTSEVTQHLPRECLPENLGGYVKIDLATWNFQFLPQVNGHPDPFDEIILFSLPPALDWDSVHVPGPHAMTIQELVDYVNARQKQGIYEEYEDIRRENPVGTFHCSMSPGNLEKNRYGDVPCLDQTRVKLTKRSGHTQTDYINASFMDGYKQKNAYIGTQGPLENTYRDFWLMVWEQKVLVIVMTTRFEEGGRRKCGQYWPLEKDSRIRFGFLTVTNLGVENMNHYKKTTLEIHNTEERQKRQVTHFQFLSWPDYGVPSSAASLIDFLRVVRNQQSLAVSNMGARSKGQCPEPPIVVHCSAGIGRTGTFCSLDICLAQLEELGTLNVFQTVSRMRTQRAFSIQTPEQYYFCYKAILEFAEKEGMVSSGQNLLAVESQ
Kind of test: Inhibition of human PTP-MEG2 using p-nitrophenol phosphate as substrate incubated for 35 mins prior to substrate addition measured after 30 mins by spectrophotometry. The method, boiled down: as §1

Test [4] concerns the target Tyrosine-protein phosphatase non-receptor type 6 (Homo sapiens, UniProt P29350). The test is described as follows: Inhibition of human SHP1 using p-nitrophenol phosphate as substrate incubated for 35 mins prior to substrate addition measured after 30 mins by spectrophotometry. The method, boiled down: as §1
The target of test [5] is T4, Tyrosine-protein phosphatase non-receptor type 11 (Homo sapiens, UniProt Q06124).
T4 sequence (Q06124 whole entry): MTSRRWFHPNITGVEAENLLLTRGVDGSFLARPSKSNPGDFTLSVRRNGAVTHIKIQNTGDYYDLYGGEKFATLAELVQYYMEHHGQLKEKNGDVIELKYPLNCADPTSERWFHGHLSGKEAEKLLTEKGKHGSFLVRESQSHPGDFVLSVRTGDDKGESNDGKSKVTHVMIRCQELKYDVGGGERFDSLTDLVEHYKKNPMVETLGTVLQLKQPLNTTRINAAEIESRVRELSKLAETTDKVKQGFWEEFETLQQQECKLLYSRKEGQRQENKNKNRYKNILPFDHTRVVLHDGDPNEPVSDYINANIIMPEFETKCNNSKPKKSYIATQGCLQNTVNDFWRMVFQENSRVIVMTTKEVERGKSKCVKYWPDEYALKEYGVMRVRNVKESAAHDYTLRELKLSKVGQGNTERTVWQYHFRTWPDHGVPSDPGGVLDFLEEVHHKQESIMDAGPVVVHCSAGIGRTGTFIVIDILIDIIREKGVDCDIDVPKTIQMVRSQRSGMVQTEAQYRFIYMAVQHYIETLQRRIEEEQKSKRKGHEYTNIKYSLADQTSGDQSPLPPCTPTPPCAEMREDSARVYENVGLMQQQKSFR
Kind of test: Inhibition of human SHP2 using p-nitrophenol phosphate as substrate incubated for 35 mins prior to substrate addition measured after 30 mins by spectrophotometry. The method, boiled down: as §1

The subject of test [6] is HepG2. The test is described as follows: Cytotoxicity against human HepG2 cells after 48 hrs by MTT assay. Type of test: functional, cell-based. The method, boiled down: (§2)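 HepG2 or MCF7 cells in DMEM with 10% FBS and penicillin/streptomycin, 37 °C, 5% CO2. Plated overnight, then exposed to a range of concentrations for 48 h with DMSO held at 1.0% in samples and control. MTT (5 mg/mL stock) added for 4 h at 37 °C, formazan dissolved in DMSO, OD read at 490 nm. Viability % = T/C × 100, averaged over six wells.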
(Tetrazolium assays rely on reduction of a dye to a coloured formazan, in cell work by metabolically active cells.)

The next test concerns MCF7. Kind of test: Cytotoxicity against human MCF7 cells after 48 hrs by MTT assay. The format is functional, cell-based. The method, boiled down: as §2
In test [7] the test system is HepG2. The test is described as follows: Induction of apoptosis in human HepG2 cells at 50 uM after 48 hrs by AnnexinV-FITC/PI flow cytometric analysis. Type of test: functional, cell-based. The method, boiled down:
(§3)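 HepG2 cells exposed to 50, 100 or 300 μM for 48 h. Harvested, washed twice in ice-cold 0.85% NaCl, then resuspended in binding buffer with Annexin V-FITC and PI. Stained 15 min in the dark at room temperature and analysed by flow cytometry within 1 h. Viable, early/late apoptotic and necrotic fractions quantified from annexin V binding and PI uptake; mean ± SD, n = 3.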

Test [8] deals with HepG2. Kind of test: Induction of apoptosis in human HepG2 cells assessed as apoptotic cells at 100 uM after 48 hrs by AnnexinV-FITC/PI flow cytometric analysis. The format is functional. The method, boiled down: as §3
Test [9] has as its system HepG2. The test is described as follows: Induction of necrosis in human HepG2 cells assessed as necrotic cells at 100 uM after 48 hrs by AnnexinV-FITC/PI flow cytometric analysis. The format is functional. The method, boiled down: as §3
For orientation: A flow cytometer gives signals particle by particle.

The subject of test [10] is HepG2. The test is described as follows: Induction of apoptosis in human HepG2 cells assessed as apoptotic cells at 300 uM after 48 hrs by AnnexinV-FITC/PI flow cytometric analysis. The format is functional. The method, boiled down: as §3
The subject of test [11] is HepG2. The test is described as follows: Induction of necrosis in human HepG2 cells assessed as necrotic cells at 300 uM after 48 hrs by AnnexinV-FITC/PI flow cytometric analysis. The format is functional. The method, boiled down: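 HepG2 cells grown in DMEM with 10% FBS and penicillin/streptomycin at 37 °C under 5% CO2, then exposed for 48 h to three concentrations (50, 100, 300). Cells were washed twice in ice-cold 0.85% NaCl and stained with annexin V-FITC and PI in binding buffer for 15 min in the dark at room temperature. Flow cytometry within 1 h sorted necrotic cells by annexin V binding and PI uptake; mean ± SD, n = 3.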

The target of test [12] is T5, Tyrosine-protein phosphatase non-receptor type 1 (Homo sapiens) (UniProt P18031).
T5 sequence (whole entry): T1 sequence (P18031 whole entry)

For test [13], the target named is T5, Tyrosine-protein phosphatase non-receptor type 1 (Homo sapiens). This is another data set of the same source.
Test [14] shares this target. This is another data set of the same source.

Active and inactive are the calls of the source. The calls are words filed in the database; no cut-off is given here.

This is an account of results in ChEMBL document CHEMBL1944565, “Exploration of α-aminophosphonate N-derivatives as novel, potent and selective inhibitors of protein tyrosine phosphatases” (Eur J Med Chem, 2012).

Tyrosine-protein phosphatase non-receptor type 6, sequence (P29350 whole entry): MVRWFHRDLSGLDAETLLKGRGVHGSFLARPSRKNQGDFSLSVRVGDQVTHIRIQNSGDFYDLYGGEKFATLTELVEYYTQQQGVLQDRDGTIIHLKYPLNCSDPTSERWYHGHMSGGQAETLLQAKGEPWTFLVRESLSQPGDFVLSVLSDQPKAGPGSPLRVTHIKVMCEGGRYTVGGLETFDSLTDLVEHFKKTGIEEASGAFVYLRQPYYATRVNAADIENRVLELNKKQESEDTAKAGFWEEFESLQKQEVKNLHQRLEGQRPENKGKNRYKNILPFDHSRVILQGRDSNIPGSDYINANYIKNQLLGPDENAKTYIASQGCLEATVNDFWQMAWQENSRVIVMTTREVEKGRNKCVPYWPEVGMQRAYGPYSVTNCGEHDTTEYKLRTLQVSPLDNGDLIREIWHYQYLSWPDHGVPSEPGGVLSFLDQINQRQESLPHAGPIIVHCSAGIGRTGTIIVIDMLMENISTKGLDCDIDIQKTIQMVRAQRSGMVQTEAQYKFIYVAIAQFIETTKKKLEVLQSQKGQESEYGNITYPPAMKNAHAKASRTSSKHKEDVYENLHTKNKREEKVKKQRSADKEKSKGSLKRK

The term IC50 denotes the point on the concentration scale where inhibition reaches its midpoint. A high value points to lower potency. Take `O=P(O)(O)[C@H](Nc1ccc(O)cc1)c1ccccc1O`: the IC50 in [1] is 6.64 µM; in test [2], 14.4 µM; in test [3], 160 µM; in test [4], more than 10000 µM; in test [5], more than 10000 µM. The Activity entry in the test with HepG2 [6] is “Dose-dependent effect”; in the test on MCF7, “Dose-dependent effect”; with HepG2 [8] it was 7.2%; with HepG2 [9] it was 1.9%; in the test with HepG2 [10], 69.7%; in the test with HepG2 [11], 22.7%. Moreover, the outcome with HepG2 [7] was inactive. The same compound came in with a Kic in test [12] of 4.4 µM. Besides, the Ka in [13] was determined as 2.23 ×10⁵ /M; in test [14], 2.27 ×10⁵ /M.
